Screening data from PubChem BioAssay.
Kir21 block: blocks the mouse Kir2.1 inward-rectifier potassium channel | HEK293-Kir2.1, FluxOR thallium flux fluorescence; hits give low values | B-score at 10 µM | 0.85% of 310,000 active | AID 1672;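 active means fluorescence ratio B-score at or below minus 3 SD of library scores, with starting-brightness B-score within 2 SD, cut at about -4.2 in these data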;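 further: channel flux triggered by added potassium and thallium sulfate stimulus; B-score of peak minus minimum fluorescence over baseline after thallium stimulus; more negative B-score means stronger Kir2.1 block with less thallium influx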
KCNK3 inh: human KCNK3 channel inhibition, primary screen; CHO-KCNK3 thallium flux, FluxOR fluorescence; hits give low values; B-score at 10 µM; 0.84% of 340,000 active;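 active means B-score under library mean minus 4 SD, starting fluorescence ratio at most library mean plus 5 SD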;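 further: more negative B-score means stronger inhibition of thallium flux through KCNK3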
KCNK9 block: human KCNK9 channel inhibition. Q9NPC2. HEK293 KCNK9, FluxOR thallium flux fluorescence; hits give low values. B-score at 10 µM. 1.2% of 310,000 active. AID 488922;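 active means ratio B-score over 3 SD below the library mean, with starting fluorescence within 5 SD of its mean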;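 further: negative B-score means less thallium flux so channel inhibition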
Target sequence (Q9NPC2 whole entry, looked up): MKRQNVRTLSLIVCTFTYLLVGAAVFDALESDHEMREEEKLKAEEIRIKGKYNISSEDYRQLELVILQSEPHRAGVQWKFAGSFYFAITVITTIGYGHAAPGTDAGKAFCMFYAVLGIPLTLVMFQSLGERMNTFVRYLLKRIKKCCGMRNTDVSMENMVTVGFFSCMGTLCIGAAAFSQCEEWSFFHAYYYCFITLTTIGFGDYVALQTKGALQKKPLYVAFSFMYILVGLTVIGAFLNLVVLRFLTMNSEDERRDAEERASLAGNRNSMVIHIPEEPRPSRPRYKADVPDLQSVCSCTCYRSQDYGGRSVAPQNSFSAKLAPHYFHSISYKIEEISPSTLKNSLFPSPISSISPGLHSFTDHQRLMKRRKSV
KCNQ1 inh: inhibitors of human KCNQ1 potassium channel. CHO-K1 KCNQ1, FluxOR thallium flux fluorescence; hits give high values. B-score at 10 µM. 1.3% of 310,000 active. AID 2642;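 active means compounds whose thallium flux B-score, printed positive for inhibition, exceeds three library SD while starting fluorescence stays within three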;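 further: channel opened by potassium depolarization with thallium stimulus after 20 min compound exposure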
hERG rescue: compounds protecting human hERG from proarrhythmic drug block; AID 1511; Q12809; CHO-hERG, FluxOR thallium flux, dofetilide IC70 present; activation (rescue from dofetilide block), less the hit threshold, % at 10 µM; 0.51% of 310,000 active;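 active means activation above the mean of controls blocked by dofetilide plus 5 SD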;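 further: thallium influx through hERG after potassium depolarization seen as dye fluorescence rise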
KCNQ1 pot: human KCNQ1 channel potentiation or activation; P51787; CHO-K1 KCNQ1, thallium flux FluxOR fluorescence; hits give high values; B-score at 10 µM; 0.35% of 310,000 active; AID 2648;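 active means fluorescence ratio B-score, a plate-corrected score, at least three library SD, with initial intensity B-score within 5 SD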
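Medium – assay buffer, equal DMSO in all wells · Material – CHO-K1 cell line with stable KCNQ1 potassium channel expression · Signal – kinetic FluxOR thallium fluorescence, 10-s 1-Hz baseline, 110-s post-stimulus read · Compound – single concentration per compound, DMSO matched to controls · Schedule – 37 °C overnight plating, 90-min dark dye load, 20-min compound pretreatment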
KCNK3 confirm: confirmation of human KCNK3 two-pore domain potassium channel inhibitors. shares compounds with KCNK3 inh. CHO-KCNK3 thallium flux, FluxOR fluorescence; 0% buffer, 100% carvedilol maximal block. ratio percent of control, % at 10 µM. 99% of 2,400 active. AID 651638;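 active means ratio percent of control, averaged over triplicates, above buffer control mean plus 5 SD, cut at about 64% in these data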;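 further: ratio is the fluorescence rise from min to max over baseline after thallium stimulus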
KCNK3 uninduced: activity in cells without induced KCNK3 expression | non-induced KCNK3 parental cells, FluxOR thallium flux; hits give low values | thallium flux ratio (lower = more inhibition) at 10 µM | shares compounds with KCNK3 inh | 40% of 2,400 active;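 active means thallium flux ratio, averaged over three wells, more than 5 SD below the buffer control mean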;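 further: host cells are CHO cells without KCNK3 induction; ratio is peak minus trough fluorescence over baseline then normalized to buffer controls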
An asterisk follows results filed as active. In the library only some 3.8% were active in any assay of this set; here they are far more common.

What do the screens show for `Cc1ccc(C)c(CNS(=O)(=O)c2c(C(=O)N3CCCC3)c(C)n(C)c2C)c1`?
Kir21 block: -0.87; KCNK3 inh: inactive; KCNK9 block: inactive; KCNQ1 inh: inactive; hERG rescue: -9.4; KCNQ1 pot: inactive

Results for CCCC(C(=O)NCCC(C)C)N(Cc1ccccc1)C(=O)c1snc(C(N)=O)c1N (stereo not given) ?
Kir21 block: 0.15; KCNK3 inh: inactive; KCNK9 block: inactive; KCNQ1 inh: inactive; hERG rescue: -15.1; KCNQ1 pot: inactive

Results for COc1ccc(S(=O)(=O)N2CCCC2=O)cc1N(C)S(C)(=O)=O ?
Kir21 block: 0.37; KCNK3 inh: inactive; KCNK9 block: inactive; KCNQ1 inh: inactive; hERG rescue: -2.2; KCNQ1 pot: inactive

What do the screens show for `COc1ccc(F)cc1C(=O)C1CCCN(Cc2c[nH]c3ccccc23)C1` (stereo not given)?
Kir21 block: -2.95; KCNK3 inh: inactive; KCNK9 block: inactive; KCNQ1 inh: inactive; hERG rescue: -9.1; KCNQ1 pot: inactive

What do the screens show for `CCOC(=O)C1CCCN(C(=O)c2cc(-c3ccc(C)cc3)nc3ccccc23)C1` (stereo not given)?
Kir21 block: 0.91; KCNK3 inh: -9.71*; KCNK9 block: inactive; KCNQ1 inh: inactive; hERG rescue: -30.8; KCNQ1 pot: inactive; KCNK3 confirm: 107.7*; KCNK3 uninduced: inactive

How did CCN1CCN(c2c(/C=C3\SC(=S)N(Cc4ccco4)C3=O)c(C)c(C#N)c(=O)n2C)CC1 do in these assays?
Kir21 block: -1.79; KCNK3 inh: -16*; KCNK9 block: inactive; KCNQ1 inh: 7*; hERG rescue: -36.6; KCNQ1 pot: inactive; KCNK3 confirm: 141.3*; KCNK3 uninduced: 0.0893*

What do the screens show for `N#CCC(CNc1ncc(C(F)(F)F)cc1Cl)OC(=O)c1ccc(Cl)cc1Cl` (stereo not given)?
Kir21 block: -0.41; KCNK3 inh: -9.53*; KCNK9 block: inactive; KCNQ1 inh: inactive; hERG rescue: -11.8; KCNQ1 pot: inactive; KCNK3 confirm: 102.0*; KCNK3 uninduced: 0.159*

How did O=[N+]([O-])c1ccc(NN=C(c2ccccc2)c2ccccc2)nc1 do in these assays?
KCNK3 inh: inactive

What do the screens show for `COc1ccc(NC2CCCN(C(=O)CCc3cn[nH]c3)C2)cc1` (stereo not given)?
Kir21 block: -0.18; KCNK3 inh: inactive; KCNK9 block: inactive; KCNQ1 inh: inactive; hERG rescue: -6.7; KCNQ1 pot: inactive

What do the screens show for `COc1ccccc1-n1cnnc1SCc1csc(-c2ccccc2)n1`?
KCNK3 inh: inactive

How did O=S(Cc1ccc(Br)cc1)Cc1nnc(SCc2c(F)cccc2Cl)n1-c1ccccc1 (stereo not given) do in these assays?
Kir21 block: -0.4; KCNK3 inh: inactive; KCNK9 block: inactive; KCNQ1 inh: inactive; hERG rescue: -16.7; KCNQ1 pot: inactive

What do the screens show for `COc1ccc(NC2c3ccccc3C(=O)N2c2cccnc2)cc1Cl` (stereo not given)?
Kir21 block: -1.66; KCNK3 inh: -10.3*; KCNK9 block: inactive; KCNQ1 inh: inactive; hERG rescue: -14.2; KCNQ1 pot: inactive; KCNK3 confirm: 117.0*; KCNK3 uninduced: inactive

Results for CCC1CCCCN1S(=O)(=O)c1ccc(NC(=O)c2nc(S(C)(=O)=O)ncc2Cl)cc1 (stereo not given) ?
Kir21 block: -1.88; KCNK3 inh: -11.1*; KCNK9 block: inactive; KCNQ1 inh: inactive; hERG rescue: -28.6; KCNQ1 pot: inactive; KCNK3 confirm: 113.7*; KCNK3 uninduced: 0.135*

What do the screens show for `Nc1ccc(/C=C/C(=O)c2cccs2)cc1`?
Kir21 block: -3.23; KCNK3 inh: -9.26*; KCNK9 block: inactive; KCNQ1 inh: inactive; hERG rescue: -17.4; KCNQ1 pot: inactive; KCNK3 confirm: 122.7*; KCNK3 uninduced: 0.093*
